Series [1] in a line: Intrinsic clearance in human liver microsomes at 1 uM by LC-MS/MS analysis. To be noted: read-out: CLH. It counts as ADME.
Series [2] in a line: Intrinsic clearance in CD1 mouse liver microsomes at 1 uM by LC-MS/MS analysis. Format: ADME. To be noted: read-out: CLH. (Liver microsomes are a subcellular fraction often used to study metabolism.)
The next series has as its system Plasmodium falciparum. The series can be described thus: Antimalarial activity against Plasmodium falciparum 3D7 infected human erythrocytes assessed as parasite growth inhibition after 72 hrs by spectrophotometry. Format: functional, organism-based. To be noted: 3D7, 72 h. The procedure, abridged: (§1)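 Cell-based read-outs (parasite growth in erythrocytes; class I HDAC activity in HeLa) were run with multiple repetitions of each assay to limit variability.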

The nature of series [3]: Inhibition of class 1 histone deacetylase in human HeLa cells using FLUOR DE LYS as fluorescent substrate after 4 hrs by spectrophotometry. Format: cell-based. Summed up:
as §1

The target in series [4] is T1, Histone deacetylase 1 (Homo sapiens, UniProt Q13547). The series can be described thus: Inhibition of recombinant human His-tagged HDAC1 expressed in insect cells preincubated for 10 mins followed by addition of FLUOR DE LYS as fluorescent substrate measured after 1 hr by spectrophotometry.
T1 sequence (Q13547 whole entry): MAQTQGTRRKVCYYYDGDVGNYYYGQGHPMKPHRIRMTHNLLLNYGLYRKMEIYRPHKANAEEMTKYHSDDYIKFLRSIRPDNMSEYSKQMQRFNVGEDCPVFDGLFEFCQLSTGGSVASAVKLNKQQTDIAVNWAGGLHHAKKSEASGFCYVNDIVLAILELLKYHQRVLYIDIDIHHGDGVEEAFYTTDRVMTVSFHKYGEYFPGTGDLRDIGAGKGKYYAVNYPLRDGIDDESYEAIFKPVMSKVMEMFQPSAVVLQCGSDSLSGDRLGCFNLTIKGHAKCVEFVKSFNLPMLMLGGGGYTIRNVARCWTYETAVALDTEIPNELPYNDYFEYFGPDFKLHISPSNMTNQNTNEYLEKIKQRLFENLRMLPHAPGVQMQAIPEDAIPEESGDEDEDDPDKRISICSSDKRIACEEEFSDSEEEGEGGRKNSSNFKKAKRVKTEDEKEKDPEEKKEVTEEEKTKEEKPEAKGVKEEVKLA
The nature of series [5]: Clearance in NMRI mouse plasma 2 mg/kg, iv by LC-MS/MS analysis. Format: ADME, organism-based.
The nature of series [6]: Inhibition of HDAC1 in Plasmodium falciparum 3D7 infected in human erythrocytes assessed as histone H4 hyperacetylation at lysine8 residue by western blotting method. Format: cell-based. Summed up:
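P. falciparum parasites inside erythrocytes were treated with increasing compound concentrations. Histone H4 lysine 8 acetylation was analysed, and the concentration giving hyperacetylation was expressed as an EC50.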
On the technique in general: A western blot detects proteins with antibodies after separation by electrophoresis.

For series [7], the target named is T1, Histone deacetylase 1. The series can be described thus: Inhibition of human HDAC1 at 5 uM.
Series [8] deals with Histone deacetylase 2 (Homo sapiens) (UniProt Q92769). The series is described as follows: Inhibition of human HDAC2 at 5 uM.
Histone deacetylase 2 (Homo sapiens), sequence (Q92769 whole entry): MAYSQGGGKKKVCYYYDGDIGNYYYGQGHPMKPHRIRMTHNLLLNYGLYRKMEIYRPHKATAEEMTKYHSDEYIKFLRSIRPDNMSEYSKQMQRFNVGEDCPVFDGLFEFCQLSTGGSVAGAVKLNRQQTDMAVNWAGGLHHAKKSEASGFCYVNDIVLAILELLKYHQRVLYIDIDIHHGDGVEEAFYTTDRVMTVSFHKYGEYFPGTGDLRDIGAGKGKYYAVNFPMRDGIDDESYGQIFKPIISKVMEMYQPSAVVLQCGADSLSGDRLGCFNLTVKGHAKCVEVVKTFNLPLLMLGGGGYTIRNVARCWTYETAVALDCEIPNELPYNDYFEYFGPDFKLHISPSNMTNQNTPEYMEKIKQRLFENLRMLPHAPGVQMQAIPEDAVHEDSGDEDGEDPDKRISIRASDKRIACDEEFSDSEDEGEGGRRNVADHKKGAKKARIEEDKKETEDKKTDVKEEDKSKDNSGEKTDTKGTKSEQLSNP
The next series addresses Histone deacetylase 3 (Homo sapiens, UniProt O15379). The series is described as follows: Inhibition of human HDAC3. Summed up:
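HDAC3 was measured within a human HDAC enzyme panel (HDAC1–7 and 9), with concentrations tested up to 5 μM.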

Series [9] concerns the target Histone deacetylase 4 (Homo sapiens) (UniProt P56524). The series can be described thus: Inhibition of human HDAC4 at 5 uM.
In series [10] the target is Histone deacetylase 5 (Homo sapiens) (UniProt Q9UQL6). The series is described as follows: Inhibition of human HDAC5 at 5 uM.
Histone deacetylase 5 (Homo sapiens), sequence (Q9UQL6 whole entry): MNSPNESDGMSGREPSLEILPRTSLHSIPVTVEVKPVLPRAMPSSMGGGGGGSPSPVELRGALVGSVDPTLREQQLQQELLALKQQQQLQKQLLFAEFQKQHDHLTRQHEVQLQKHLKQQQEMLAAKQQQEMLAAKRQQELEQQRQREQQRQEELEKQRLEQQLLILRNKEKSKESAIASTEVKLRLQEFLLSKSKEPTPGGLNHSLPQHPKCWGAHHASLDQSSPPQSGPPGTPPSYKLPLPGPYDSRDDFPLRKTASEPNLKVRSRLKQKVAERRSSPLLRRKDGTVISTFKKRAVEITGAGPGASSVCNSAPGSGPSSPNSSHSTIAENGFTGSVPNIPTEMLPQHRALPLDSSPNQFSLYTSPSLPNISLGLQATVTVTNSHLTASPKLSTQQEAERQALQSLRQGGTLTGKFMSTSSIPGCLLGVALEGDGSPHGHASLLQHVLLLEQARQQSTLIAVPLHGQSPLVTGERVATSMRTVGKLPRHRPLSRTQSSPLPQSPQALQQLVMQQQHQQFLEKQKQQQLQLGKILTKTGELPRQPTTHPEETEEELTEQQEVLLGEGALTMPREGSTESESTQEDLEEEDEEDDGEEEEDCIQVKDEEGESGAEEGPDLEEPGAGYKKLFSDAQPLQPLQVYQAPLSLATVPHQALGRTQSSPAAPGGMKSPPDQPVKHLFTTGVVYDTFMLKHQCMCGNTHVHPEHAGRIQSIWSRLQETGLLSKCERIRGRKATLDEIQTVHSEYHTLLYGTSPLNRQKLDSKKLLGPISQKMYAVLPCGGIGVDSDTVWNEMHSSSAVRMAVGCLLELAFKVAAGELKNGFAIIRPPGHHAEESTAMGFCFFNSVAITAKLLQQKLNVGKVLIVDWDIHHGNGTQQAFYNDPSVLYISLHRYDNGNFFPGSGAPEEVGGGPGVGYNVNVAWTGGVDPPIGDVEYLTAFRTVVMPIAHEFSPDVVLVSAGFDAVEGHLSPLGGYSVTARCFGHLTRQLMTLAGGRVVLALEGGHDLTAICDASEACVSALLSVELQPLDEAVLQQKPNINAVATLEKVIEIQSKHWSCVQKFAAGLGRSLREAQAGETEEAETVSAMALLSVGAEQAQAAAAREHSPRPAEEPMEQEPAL
Series [11] has as its target T2, Protein deacetylase HDAC6 (Homo sapiens) (UniProt Q9UBN7).
T2 sequence (whole entry): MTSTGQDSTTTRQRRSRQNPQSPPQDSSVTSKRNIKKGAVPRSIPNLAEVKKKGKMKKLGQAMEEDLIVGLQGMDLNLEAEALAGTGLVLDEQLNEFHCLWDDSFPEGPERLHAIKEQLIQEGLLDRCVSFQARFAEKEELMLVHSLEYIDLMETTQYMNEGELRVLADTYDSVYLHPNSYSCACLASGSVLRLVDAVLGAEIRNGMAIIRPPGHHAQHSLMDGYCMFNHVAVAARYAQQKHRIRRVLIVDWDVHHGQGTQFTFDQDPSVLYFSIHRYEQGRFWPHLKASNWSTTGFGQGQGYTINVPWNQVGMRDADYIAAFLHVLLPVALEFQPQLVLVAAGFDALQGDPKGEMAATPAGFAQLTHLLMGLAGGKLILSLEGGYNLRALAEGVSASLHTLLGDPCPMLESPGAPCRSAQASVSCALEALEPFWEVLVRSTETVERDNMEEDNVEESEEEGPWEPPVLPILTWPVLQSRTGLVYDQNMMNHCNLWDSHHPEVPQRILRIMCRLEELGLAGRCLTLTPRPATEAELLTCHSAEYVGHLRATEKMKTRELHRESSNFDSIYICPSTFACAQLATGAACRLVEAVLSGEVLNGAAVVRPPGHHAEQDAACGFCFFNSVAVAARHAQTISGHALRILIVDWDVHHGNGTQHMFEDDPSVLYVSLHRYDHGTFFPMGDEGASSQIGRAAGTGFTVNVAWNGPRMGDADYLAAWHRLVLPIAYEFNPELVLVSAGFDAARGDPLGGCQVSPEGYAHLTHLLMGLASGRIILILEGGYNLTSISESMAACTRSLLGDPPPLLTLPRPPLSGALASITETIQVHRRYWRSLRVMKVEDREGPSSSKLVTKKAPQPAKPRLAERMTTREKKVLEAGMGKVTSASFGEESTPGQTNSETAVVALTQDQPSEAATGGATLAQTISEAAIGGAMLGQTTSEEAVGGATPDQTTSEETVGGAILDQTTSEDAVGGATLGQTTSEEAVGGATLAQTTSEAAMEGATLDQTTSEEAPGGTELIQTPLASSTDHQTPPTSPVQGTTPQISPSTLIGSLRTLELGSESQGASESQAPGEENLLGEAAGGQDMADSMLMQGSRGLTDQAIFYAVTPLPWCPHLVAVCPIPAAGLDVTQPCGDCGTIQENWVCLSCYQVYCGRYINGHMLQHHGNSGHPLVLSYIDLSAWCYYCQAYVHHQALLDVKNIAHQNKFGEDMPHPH
The series is described as follows: Inhibition of human HDAC6 at 5 uM.

Series [12] deals with T3, Histone deacetylase 7 (Homo sapiens) (UniProt Q8WUI4).
T3 sequence (whole entry): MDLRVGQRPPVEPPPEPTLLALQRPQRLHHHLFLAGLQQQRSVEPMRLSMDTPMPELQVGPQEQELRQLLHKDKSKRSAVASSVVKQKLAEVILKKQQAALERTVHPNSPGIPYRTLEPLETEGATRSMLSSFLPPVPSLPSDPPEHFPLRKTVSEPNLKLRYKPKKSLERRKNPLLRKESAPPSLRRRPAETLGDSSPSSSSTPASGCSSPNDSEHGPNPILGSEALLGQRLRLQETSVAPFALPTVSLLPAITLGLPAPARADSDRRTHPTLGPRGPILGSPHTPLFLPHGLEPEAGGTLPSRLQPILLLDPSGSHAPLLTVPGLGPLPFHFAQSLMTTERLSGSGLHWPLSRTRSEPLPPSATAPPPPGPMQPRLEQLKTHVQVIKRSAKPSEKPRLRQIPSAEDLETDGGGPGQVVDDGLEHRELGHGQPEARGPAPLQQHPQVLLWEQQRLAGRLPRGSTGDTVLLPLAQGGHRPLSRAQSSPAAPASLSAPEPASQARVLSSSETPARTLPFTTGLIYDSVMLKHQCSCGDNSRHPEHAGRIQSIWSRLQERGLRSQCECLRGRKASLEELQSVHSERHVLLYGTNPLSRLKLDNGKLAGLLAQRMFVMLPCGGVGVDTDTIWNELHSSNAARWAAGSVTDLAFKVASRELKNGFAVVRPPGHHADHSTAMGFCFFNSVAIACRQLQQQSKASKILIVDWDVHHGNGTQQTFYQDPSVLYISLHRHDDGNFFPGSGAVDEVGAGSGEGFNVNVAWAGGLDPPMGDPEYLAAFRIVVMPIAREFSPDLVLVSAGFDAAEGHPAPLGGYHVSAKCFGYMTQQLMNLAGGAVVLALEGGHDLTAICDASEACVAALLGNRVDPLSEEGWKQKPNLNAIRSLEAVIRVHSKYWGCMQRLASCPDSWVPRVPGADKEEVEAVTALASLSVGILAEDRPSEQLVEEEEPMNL
The series can be described thus: Inhibition of human HDAC7 at 5 uM.

The target in series [13] is Histone deacetylase 9 (Homo sapiens) (UniProt Q9UKV0). The series is described as follows: Inhibition of human HDAC9 at 5 uM.
Histone deacetylase 9 (Homo sapiens), sequence (Q9UKV0 whole entry): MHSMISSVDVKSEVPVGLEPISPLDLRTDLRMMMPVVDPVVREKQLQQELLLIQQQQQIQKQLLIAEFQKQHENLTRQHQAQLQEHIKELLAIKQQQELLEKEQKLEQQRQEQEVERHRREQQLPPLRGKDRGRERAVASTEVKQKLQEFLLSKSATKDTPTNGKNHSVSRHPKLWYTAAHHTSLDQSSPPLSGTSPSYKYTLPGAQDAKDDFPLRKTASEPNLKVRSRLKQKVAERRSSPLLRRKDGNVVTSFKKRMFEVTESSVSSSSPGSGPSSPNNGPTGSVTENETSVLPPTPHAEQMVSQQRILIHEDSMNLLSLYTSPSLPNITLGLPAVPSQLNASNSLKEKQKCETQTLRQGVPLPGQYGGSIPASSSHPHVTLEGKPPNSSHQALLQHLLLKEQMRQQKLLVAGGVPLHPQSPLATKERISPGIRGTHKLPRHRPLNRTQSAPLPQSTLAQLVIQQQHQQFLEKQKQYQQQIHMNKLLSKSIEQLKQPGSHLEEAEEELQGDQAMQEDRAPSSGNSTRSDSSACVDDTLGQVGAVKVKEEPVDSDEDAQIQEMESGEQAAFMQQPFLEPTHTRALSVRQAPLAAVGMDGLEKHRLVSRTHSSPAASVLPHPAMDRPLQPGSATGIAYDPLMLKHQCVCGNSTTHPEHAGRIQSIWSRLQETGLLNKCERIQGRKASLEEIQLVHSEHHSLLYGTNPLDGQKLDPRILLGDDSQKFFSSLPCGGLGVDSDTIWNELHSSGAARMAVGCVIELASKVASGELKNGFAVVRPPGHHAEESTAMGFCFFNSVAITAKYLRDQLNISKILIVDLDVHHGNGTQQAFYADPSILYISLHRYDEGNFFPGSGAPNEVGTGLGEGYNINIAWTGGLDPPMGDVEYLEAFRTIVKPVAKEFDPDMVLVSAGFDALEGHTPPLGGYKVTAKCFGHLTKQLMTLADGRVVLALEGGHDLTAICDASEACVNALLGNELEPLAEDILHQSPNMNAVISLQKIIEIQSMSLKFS
The nature of series [14]: Cytotoxicity against human HeLa cells assessed as cell viability after 72 hrs by CellTiter-Glo assay. It counts as cell-based.
Series [15] in a line: Cytotoxicity against human HUVEC cells assessed as cell viability after 72 hrs by CellTiter-Glo assay. Format: cell-based. A general note: ATP-based viability assays read luminescence as a measure of living cells.
A short description of series [16]: Intrinsic clearance in Han Wistar rat liver microsomes at 1 uM by LC-MS/MS analysis. Format: ADME. To be noted: read-out: CLH.

The source made the active and inactive calls. The calls are words filed in the database; no cut-off is given here.

The record followed here is ChEMBL document CHEMBL3808289, “Discovery of a Selective Series of Inhibitors of Plasmodium falciparum HDACs” (ACS Med Chem Lett, 2016).

By EC50 is commonly meant the concentration needed to bring the measured effect to its halfway point. For orientation: IC50 means the concentration that gives 50% inhibition. For orientation: clearance means the volume of plasma or blood freed of the substance per unit of time. Lower therefore signals a low capacity for elimination. One may read the CC50 as the concentration giving 50% cytotoxicity.

Histone deacetylase 3, sequence (O15379 whole entry): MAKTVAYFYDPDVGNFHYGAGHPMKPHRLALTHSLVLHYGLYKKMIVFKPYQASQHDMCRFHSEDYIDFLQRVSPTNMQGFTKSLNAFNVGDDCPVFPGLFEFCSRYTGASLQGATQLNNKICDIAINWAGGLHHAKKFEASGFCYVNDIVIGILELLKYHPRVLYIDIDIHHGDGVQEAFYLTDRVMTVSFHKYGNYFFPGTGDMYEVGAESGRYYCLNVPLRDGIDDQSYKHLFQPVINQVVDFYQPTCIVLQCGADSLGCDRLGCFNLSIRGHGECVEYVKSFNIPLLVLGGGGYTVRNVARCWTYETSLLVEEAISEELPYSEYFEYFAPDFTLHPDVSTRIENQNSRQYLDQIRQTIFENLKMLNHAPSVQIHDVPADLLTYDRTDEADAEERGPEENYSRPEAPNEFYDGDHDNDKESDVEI
Histone deacetylase 4 (Homo sapiens), sequence (P56524 whole entry): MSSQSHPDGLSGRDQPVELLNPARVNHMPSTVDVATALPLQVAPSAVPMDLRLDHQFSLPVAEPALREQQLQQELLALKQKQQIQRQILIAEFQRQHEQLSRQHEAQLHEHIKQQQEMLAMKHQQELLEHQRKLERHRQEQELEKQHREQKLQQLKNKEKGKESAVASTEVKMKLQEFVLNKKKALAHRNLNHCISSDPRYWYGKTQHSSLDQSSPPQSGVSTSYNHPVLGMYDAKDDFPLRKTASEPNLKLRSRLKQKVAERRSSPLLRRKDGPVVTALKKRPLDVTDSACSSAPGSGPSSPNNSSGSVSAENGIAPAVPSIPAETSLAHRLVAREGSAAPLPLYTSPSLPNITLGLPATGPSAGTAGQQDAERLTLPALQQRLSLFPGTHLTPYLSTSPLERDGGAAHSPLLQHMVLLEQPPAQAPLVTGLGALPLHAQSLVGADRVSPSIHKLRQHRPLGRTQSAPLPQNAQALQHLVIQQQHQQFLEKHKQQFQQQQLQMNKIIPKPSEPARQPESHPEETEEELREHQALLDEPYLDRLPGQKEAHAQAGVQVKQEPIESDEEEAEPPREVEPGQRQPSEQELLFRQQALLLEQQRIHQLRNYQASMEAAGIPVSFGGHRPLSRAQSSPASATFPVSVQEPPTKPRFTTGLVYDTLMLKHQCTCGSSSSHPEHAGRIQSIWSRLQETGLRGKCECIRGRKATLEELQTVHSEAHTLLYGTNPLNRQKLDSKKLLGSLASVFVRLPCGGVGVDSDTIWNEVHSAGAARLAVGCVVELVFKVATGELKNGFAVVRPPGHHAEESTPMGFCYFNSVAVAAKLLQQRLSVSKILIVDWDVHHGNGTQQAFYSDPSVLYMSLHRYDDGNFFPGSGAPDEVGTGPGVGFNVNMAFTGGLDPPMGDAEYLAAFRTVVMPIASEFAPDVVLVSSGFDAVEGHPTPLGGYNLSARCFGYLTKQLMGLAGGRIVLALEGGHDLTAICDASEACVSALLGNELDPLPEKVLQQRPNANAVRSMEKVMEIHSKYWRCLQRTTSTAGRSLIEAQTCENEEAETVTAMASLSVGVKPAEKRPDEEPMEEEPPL

In the case of `CNC(=O)CCCCC[C@H](NC(=O)c1cncs1)c1ncc(-c2ccc(-c3ccn[nH]3)cc2)[nH]1`, the microsomal CLint at 1 µM is 19 µL/min/mg in series [1], 12 µL/min/mg in series [2] and 27 µL/min/mg in [16]. Further, the EC50 in the series on Plasmodium falciparum is 450 nM; in series [6], 350 nM. In addition, the figures for the IC50 (in series [3]; at Histone deacetylase 1 [4]; against Histone deacetylase 3) were 16600 nM, 1850 nM and 330 nM, respectively. In addition, in series [5], the clearance came to 247 mL/min/kg. The inhibition entry (on Histone deacetylase 1 [7]; in series [8]; in series [9]; in series [10]; in [11]; in [12]) was “inactive” throughout. Besides, the inhibition result in [13] was “inactive”. In addition, the CC50 at 72 h in series [14] and in series [15] was > 25000 nM throughout.
